The source made the active and inactive calls.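 Rule for the calls: active = caspase 3/7 peak fold activation above 5 at a dose under 20 µM within 7 h; inactive = the rest.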
The molecules below were run on SW403 caspase-3/7 Glo luminescence, 7 h (assay: apoptosis induction by VCP inhibitors – cell-based, mechanism study for p97 inhibitor project (AID 504653)). Settings: stronger effect = higher value.
In short: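 Test system: SW403 cells. Incubation: 7 h compound exposure, then 1 h reagent incubation at room temperature. Detection: Caspase-3/7 Glo reagent, luminescence. Benchmarks: 1 % DMSO reference.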

| maximal fold activation | Structure (SMILES) |
| --- | --- |
| 1.3 (inactive) | OCCOc1cccc2c(NCc3ccccc3)nc(N3CCOc4ccccc43)nc12 |
| 24 | COc1cccc2c(NCc3ccccc3)nc(NCc3cccs3)nc12 |
| 18 | Brc1cccc(CNc2nc(NCc3ccccc3)c3ccccc3n2)c1 |
| 15 (inactive) | Fc1cccc(Nc2nc(NCc3ccccc3)c3ccccc3n2)c1 |
| 7.3 (inactive) | Clc1cccc(Nc2nc(NCc3ccccc3)c3ccccc3n2)c1 |
| 13 (inactive) | Cc1ccc(CNc2nc(NCc3ccccc3)c3ccccc3n2)cc1 |
| 12 (inactive) | COc1cccc2c(NCc3ccccc3)nc(NCc3ccccc3)nc12 |
| 16 | COc1cccc2c(NCc3ccccc3)nc(Nc3nc4ccccc4n3C)nc12 |
| 1.4 (inactive) | c1ccc(CNc2nc(N3CCOc4ccccc43)nc3ccsc23)cc1 |
| 1.6 (inactive) | c1ccc(CNc2nc(N3CCOc4ccccc43)nc3ccccc23)cc1 |
| 1.6 (inactive) | COc1cccc2c(NCc3ccccc3)nc(-n3c(N)nc4cc(Cl)c(Cl)cc43)nc12 |
| 29 | COc1cccc2c(NCc3ccccc3)nc(-n3c(N)nc4ccccc43)nc12 |
| 8 (inactive) | CCN(CC)CCOc1cccc2c(NCc3ccccc3)nc(N3CCOc4ccccc43)nc12 |
| 3.3 (inactive) | COc1cccc(CNc2nc(NCc3ccccc3)c3ccccc3n2)c1 |
| 26 | FC(F)(F)c1ccc(CNc2nc(NCc3ccccc3)c3ccccc3n2)cc1 |
| 5.9 (inactive) | Fc1cccc(CNc2nc(NCc3ccccc3)c3ccccc3n2)c1 |
| 1.6 (inactive) | COc1cccc2c(NCc3ccccc3)nc(N3CCOc4ccccc43)nc12 |

— PubChem BioAssay AID504653 (Molecular Libraries Program, Specialized Chemistry Center, …, 2011)
